Measured values published in ChEMBL document CHEMBL3352329, “Antifungal activity of resveratrol derivatives against Candida species” (2014).
Converted amounts (≈) assume the structure as drawn. The source made the active and inactive calls. The rule behind the calls is not given here.

Legend:
Kluyveromyces marxianus = experiment: Antifungal activity against Candida kefyr clinical isolate assessed as growth inhibition after 48 hrs by broth microdilution method; type: functional
Method in brief: (§1)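 CLSI broth microdilution with serial 2-fold dilutions in RPMI AutoMod medium. Inoculum from a 0.5 McFarland suspension (10^6 cfu/mL). Plates incubated 48 h at 32 °C, then OD read at 630 nm. MIC95 is the lowest concentration giving 95% growth inhibition versus untreated control. Mean of two independent experiments, each run in triplicate.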

Nakaseomyces glabratus = experiment: Antifungal activity against Candida glabrata ATCC 90030 assessed as growth inhibition after 48 hrs by broth microdilution method; type: functional; conditions: ATCC 90030, 48 h; method in brief: as §1
Candida albicans [1] = experiment: Antifungal activity against Candida albicans SC5314 ATCC MYA-2876 assessed as growth inhibition after 48 hrs by broth microdilution method; type: functional; conditions: SC5314 ATCC MYA-2876, 48 h; method in brief: as §1
Pichia norvegensis = experiment: Antifungal activity against Candida norvegensis clinical isolate assessed as growth inhibition after 48 hrs by broth microdilution method; type: functional; method in brief: as §1
Candida parapsilosis = experiment: Antifungal activity against Candida parapsilosis ATCC 22019 assessed as growth inhibition after 48 hrs by broth microdilution method; type: functional; conditions: Lodderomyces parapsilosis, ATCC 22019, 48 h; method in brief: as §1
[Candida] inconspicua = Antifungal activity against Candida inconspicua clinical isolate assessed as growth inhibition after 48 hrs by broth microdilution method; type: functional; conditions: Pichia inconspicua; method in brief: as §1
Pichia kudriavzevii = experiment: Antifungal activity against Candida krusei ATCC 6258 assessed as growth inhibition after 48 hrs by broth microdilution method; type: functional; conditions: ATCC 6258, 48 h; method in brief: as §1
Candida tropicalis [2] = experiment: Antifungal activity against Candida tropicalis ATCC MYA-3404/T1 assessed as growth inhibition after 48 hrs by broth microdilution method; type: functional; conditions: ATCC MYA-3404/T1, 48 h; method in brief: as §1
[3] = system: Meyerozyma guilliermondii; experiment: Antifungal activity against Candida guilliermondii ATCC 6260 assessed as growth inhibition after 48 hrs by broth microdilution method; type: functional; conditions: ATCC 6260, 48 h; method in brief: as §1
Debaryomyces hansenii = experiment: Antifungal activity against Candida famata VKMY-9 assessed as growth inhibition after 48 hrs by broth microdilution method; type: functional; conditions: VKMY-9, 48 h; method in brief: as §1
Clavispora lusitaniae = experiment: Antifungal activity against Candida lusitaniae CBS 6936 assessed as growth inhibition after 48 hrs by broth microdilution method; type: functional; conditions: CBS 6936, 48 h; method in brief: as §1
Candida dubliniensis = experiment: Antifungal activity against Candida dubliniensis ATCC MYA-646 assessed as growth inhibition after 48 hrs by broth microdilution method; type: functional; conditions: ATCC MYA-646, 48 h; method in brief: as §1
Candida tropicalis [4] = experiment: Antifungal activity against Candida tropicalis ATCC MYA-3404/T1 assessed as growth inhibition at 300 ug/ml after 48 hrs by broth microdilution method; type: functional, organism-based
Method in brief: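 Broth microdilution per CLSI, serial 2-fold dilutions in RPMI AutoMod medium; inoculum 0.5 McFarland (10^6 cfu/mL). Incubation 48 h at 32 °C, OD 630 nm read; activity judged against untreated control, MIC95 being lowest concentration giving 95% growth inhibition; 300 μg/mL highest concentration tested. Two independent experiments, each in triplicate; mean values.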

Candida albicans [5] = experiment: Antifungal activity against Candida albicans SC5314 ATCC MYA-2876 assessed as growth inhibition at 300 ug/ml after 48 hrs by broth microdilution method; type: functional, organism-based
Method in brief: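 Broth microdilution in RPMI AutoMod medium against SC5314, tested up to 300 μg/mL, the highest concentration used. Inoculum from a 0.5 McFarland suspension (10^6 cfu/mL). Incubated 48 h at 32 °C, growth read as OD at 630 nm. Activity judged as 95% growth inhibition versus control. Two independent experiments, each in triplicate.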

Candida albicans [6] = experiment: Antifungal activity against Candida albicans SC5314 ATCC MYA-2876 assessed as inhibition of hyphal formation at 14 ug/ml after 48 hrs by microscopy; type: functional, organism-based
Method in brief: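 Yeast-to-hyphae transition of SC5314 examined after 48 h at 32 °C in RPMI medium. Cells exposed to 7, 14 or 28 μg/mL alongside untreated control cells. Hyphal formation assessed by comparing cell morphology between treated and control cultures.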

## COc1ccc(/C=C/c2cc(O)cc(OC)c2)cc1
Kluyveromyces marxianus
  MIC95: 18 µg/mL (≈ 70.2 µM)
Nakaseomyces glabratus
  MIC95: 37 µg/mL (≈ 144 µM)
Candida albicans [1]
  MIC95: 37 µg/mL (≈ 144 µM)
Pichia norvegensis
  MIC95: 37 µg/mL (≈ 144 µM)
Candida parapsilosis
  MIC95: 18 µg/mL (≈ 70.2 µM)
[Candida] inconspicua
  MIC95: 37 µg/mL (≈ 144 µM)
Pichia kudriavzevii
  MIC95: 37 µg/mL (≈ 144 µM)
Candida tropicalis [2]
  MIC95: 27 µg/mL (≈ 105 µM)
[3]
  MIC95: 18 µg/mL (≈ 70.2 µM)
Debaryomyces hansenii
  MIC95: 9 µg/mL (≈ 35.1 µM)
Clavispora lusitaniae
  MIC95: 37 µg/mL (≈ 144 µM)
Candida dubliniensis
  MIC95: 18 µg/mL (≈ 70.2 µM)

## COc1cc(O)cc(/C=C/c2ccc(O)cc2)c1
Kluyveromyces marxianus
  MIC95: 150 µg/mL (≈ 619 µM)
Nakaseomyces glabratus
  MIC95: 300 µg/mL (≈ 1240 µM)
Candida albicans [1]
  MIC95: 300 µg/mL (≈ 1240 µM)
Pichia norvegensis
  MIC95: 300 µg/mL (≈ 1240 µM)
Candida tropicalis [4]
  growth inhibition (GI): inactive
Candida parapsilosis
  MIC95: 300 µg/mL (≈ 1240 µM)
[Candida] inconspicua
  MIC95: 300 µg/mL (≈ 1240 µM)
Pichia kudriavzevii
  MIC95: 300 µg/mL (≈ 1240 µM)
[3]
  MIC95: 150 µg/mL (≈ 619 µM)
Debaryomyces hansenii
  MIC95: 18 µg/mL (≈ 74.3 µM)
Clavispora lusitaniae
  MIC95: 300 µg/mL (≈ 1240 µM)
Candida dubliniensis
  MIC95: 150 µg/mL (≈ 619 µM)

## CC(=O)Oc1cc(/C=C/c2ccc(O)cc2)cc(OC(C)=O)c1
Candida albicans [5]
  growth inhibition (GI): inactive

## CC(=O)Oc1cc(O)cc(/C=C/c2ccc(O)cc2)c1
Candida albicans [5]
  growth inhibition (GI): inactive

## CC(=O)Oc1ccc(/C=C/c2cc(O)cc(OC(C)=O)c2)cc1
Candida albicans [5]
  growth inhibition (GI): inactive

## CC(=O)Oc1ccc(/C=C/c2cc(OC(C)=O)cc(OC(C)=O)c2)cc1
Candida albicans [5]
  growth inhibition (GI): inactive

## CC(=O)Oc1ccc(/C=C/c2cc(OC(C)=O)cc3c2[C@H](c2cc(OC(C)=O)cc(OC(C)=O)c2)[C@@H](c2ccc(OC(C)=O)cc2)O3)cc1
Candida albicans [5]
  growth inhibition (GI): inactive

## COc1ccc(/C=C/c2cc(OC)cc(OC)c2)cc1
Candida albicans [5]
  growth inhibition (GI): inactive

## OC[C@H]1O[C@@H](Oc2cc(O)cc(/C=C/c3ccc(O)cc3)c2)[C@H](O)[C@@H](O)[C@@H]1O
Candida albicans [5]
  growth inhibition (GI): inactive

## Oc1ccc(/C=C/c2cc(O)cc(O)c2)cc1
Candida albicans [5]
  growth inhibition (GI): inactive

## Oc1ccc([C@H]2c3c(O)cc(O)cc3[C@H]3c4c(cc(O)cc4[C@@H]2O)O[C@@H]3c2ccc(O)cc2)cc1
Candida albicans [5]
  growth inhibition (GI): inactive

## Oc1ccc([C@H]2Oc3ccc(/C=C/c4cc(O)cc5c4[C@@H](c4cc(O)cc(O)c4)[C@H](c4ccc(O)cc4)O5)cc3[C@@H]2c2cc(O)cc3c2[C@H](c2cc(O)cc(O)c2)[C@@H](c2ccc(O)cc2)O3)cc1 (mixture of isomers)
Kluyveromyces marxianus
  MIC95: 150 µg/mL
Nakaseomyces glabratus
  MIC95: 300 µg/mL
Candida albicans [1]
  MIC95: 300 µg/mL
Pichia norvegensis
  MIC95: 300 µg/mL
Candida tropicalis [4]
  growth inhibition (GI): inactive
Candida parapsilosis
  MIC95: 300 µg/mL
[Candida] inconspicua
  MIC95: 300 µg/mL
Pichia kudriavzevii
  MIC95: 300 µg/mL
[3]
  MIC95: 150 µg/mL
Debaryomyces hansenii
  MIC95: 18 µg/mL
Clavispora lusitaniae
  MIC95: 300 µg/mL
Candida dubliniensis
  MIC95: 150 µg/mL

## COc1ccc(/C=C/c2cc(OC)cc3c2[C@H](c2cc(OC)cc(OC)c2)[C@@H](c2ccc(OC)cc2)O3)cc1 (relative stereo)
Candida albicans [5]
  growth inhibition (GI): inactive

## Oc1ccc(/C=C/c2cc(O)cc3c2[C@H](c2cc(O)cc(O)c2)[C@@H](c2ccc(O)cc2)O3)cc1 (relative stereo)
Candida albicans [5]
  growth inhibition (GI): inactive

## Nc1nc(=O)[nH]cc1F [FLUCYTOSINE]
Kluyveromyces marxianus
  MIC95: 4 µg/mL (≈ 31 µM)
Nakaseomyces glabratus
  MIC95: 4 µg/mL (≈ 31 µM)
Candida albicans [1]
  MIC95: 2 µg/mL (≈ 15.5 µM)
Pichia norvegensis
  MIC95: 4 µg/mL (≈ 31 µM)
Candida parapsilosis
  MIC95: 4 µg/mL (≈ 31 µM)
[Candida] inconspicua
  MIC95: 4 µg/mL (≈ 31 µM)
Pichia kudriavzevii
  MIC95: 4 µg/mL (≈ 31 µM)
Candida tropicalis [2]
  MIC95: 4 µg/mL (≈ 31 µM)
[3]
  MIC95: 2 µg/mL (≈ 15.5 µM)
Debaryomyces hansenii
  MIC95: 2 µg/mL (≈ 15.5 µM)
Clavispora lusitaniae
  MIC95: 2 µg/mL (≈ 15.5 µM)
Candida dubliniensis
  MIC95: 2 µg/mL (≈ 15.5 µM)

## COc1cc(/C=C/c2ccc(O)cc2)cc(OC)c1 [PTEROSTILBENE]
Kluyveromyces marxianus
  MIC95: 14 µg/mL (≈ 54.6 µM)
Nakaseomyces glabratus
  MIC95: 28 µg/mL (≈ 109 µM)
Candida albicans [1]
  MIC95: 28 µg/mL (≈ 109 µM)
Pichia norvegensis
  MIC95: 28 µg/mL (≈ 109 µM)
Candida parapsilosis
  MIC95: 14 µg/mL (≈ 54.6 µM)
[Candida] inconspicua
  MIC95: 28 µg/mL (≈ 109 µM)
Pichia kudriavzevii
  MIC95: 28 µg/mL (≈ 109 µM)
Candida tropicalis [2]
  MIC95: 28 µg/mL (≈ 109 µM)
[3]
  MIC95: 7 µg/mL (≈ 27.3 µM)
Debaryomyces hansenii
  MIC95: 7 µg/mL (≈ 27.3 µM)
Clavispora lusitaniae
  MIC95: 28 µg/mL (≈ 109 µM)
Candida dubliniensis
  MIC95: 14 µg/mL (≈ 54.6 µM)
Candida albicans [6]
  inhibition: Active

## COc1ccc(/C=C/c2cc(O)cc(O)c2)cc1 [RESVERATROL 4'-METHYL ETHER]
Kluyveromyces marxianus
  MIC95: 150 µg/mL (≈ 619 µM)
Nakaseomyces glabratus
  MIC95: 150 µg/mL (≈ 619 µM)
Candida albicans [1]
  MIC95: 150 µg/mL (≈ 619 µM)
Pichia norvegensis
  MIC95: 75 µg/mL (≈ 310 µM)
Candida parapsilosis
  MIC95: 300 µg/mL (≈ 1240 µM)
[Candida] inconspicua
  MIC95: 300 µg/mL (≈ 1240 µM)
Pichia kudriavzevii
  MIC95: 150 µg/mL (≈ 619 µM)
Candida tropicalis [2]
  MIC95: 300 µg/mL (≈ 1240 µM)
[3]
  MIC95: 150 µg/mL (≈ 619 µM)
Debaryomyces hansenii
  MIC95: 18 µg/mL (≈ 74.3 µM)
Clavispora lusitaniae
  MIC95: 300 µg/mL (≈ 1240 µM)
Candida dubliniensis
  MIC95: 150 µg/mL (≈ 619 µM)
